Measured values from paper PMC2858585 (DNA and cell biology, 2008).
“Also recorded” adds a separate entry of the source. Read-outs that look alike come from different tables or passages of the source.

Tests used:
Recombinant SPEH1 [1] = target: T1, Recombinant SPEH1 (Strongylocentrotus purpuratus, UniProt B2MWN2); assay: Hydrolysis of EETs and EpOMEs analyzed by LC-MS/MS, recombinant SPEH1; format: biochemical; conditions: natural substrates, adjusted for estimated purity
Recombinant CEEH1 [2] = conditions: natural substrates, ref Harris et al. (2008); cited from earlier work
Recombinant CEEH1 [3] = conditions: read-out: Recombinant CEEH1 IC50; PHOME as substrate; ref Harris et al. (2008); cited from earlier work
Recombinant SPEH1 [4] = target: T1, Recombinant SPEH1; assay: Fluorescent IC50 assay with PHOME as substrate, recombinant SPEH1; format: biochemical
SPEH2 [5] = assay: Phosphatase assay with AttoPhos, SPEH2; format: biochemical, Strongylocentrotus purpuratus; conditions: AttoPhos as substrate
SPEH1 = assay: Phosphatase assay with AttoPhos, SPEH1; format: biochemical, Strongylocentrotus purpuratus; conditions: AttoPhos as substrate
Recombinant SPEH1 [6] = target: T1, Recombinant SPEH1; assay: Inhibition of recombinant SPEH1, [3H] t-DPPO as substrate; format: biochemical; conditions: read-out: Recombinant SPEH1 IC50
Recombinant human sEH = conditions: ref Morisseau et al. (2000), cited from earlier work
Recombinant SPEH1 [7] = target: T1, Recombinant SPEH1; format: biochemical
SPEH2 [8] = assay: Radiometric epoxide hydrolase assay with t-DPPO, recombinant SPEH2; format: biochemical, Strongylocentrotus purpuratus; conditions: t-DPPO as substrate
Procedure, shortened: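 Recombinant enzyme with a C-terminal six-histidine tag, expressed in baculovirus-infected Trichoplusia ni High Five cells (0.1 MOI, 72 h at 28°C). […] The radiometric assay used tritium-labelled t-DPPO as substrate, with enzyme at 0.3 µg/mL, and was terminated at 10 min.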

Recombinant CEEH1 [9] = conditions: ref Harris et al. (2008), cited from earlier work
[10] = t-DPPO as substrate, recombinant human sEH
[11] = t-DPPO as substrate, recombinant SPEH1
[12] = t-DPPO as substrate, recombinant CEEH1

CCCCC/C=C\C/C=C\CC1OC1C/C=C\CCCC(=O)O (stereo not drawn) [8,9-EET]
Specific activity (Recombinant SPEH1 [1]): 33 ± 7.2 nmol/min/mg | Specific activity (Recombinant CEEH1 [2]): 45.2 ± 1.00 nmol/min/mg

CCCCCC=CCC1OC1CCCCCCCC(=O)O (stereo not drawn) [9,10-EpOME, 9,10-epoxy-12-octadecenoate]
Specific activity (Recombinant SPEH1 [1]): 4800 ± 210 nmol/min/mg | Specific activity (Recombinant CEEH1 [2]): 137 ± 1.77 nmol/min/mg

CCCCC/C=C\C[C@H]1O[C@H]1C/C=C\C/C=C\CCCC(=O)O [11,12-EET]
Specific activity (Recombinant SPEH1 [1]): 490 ± 140 nmol/min/mg | Specific activity (Recombinant CEEH1 [2]): 205 ± 15.3 nmol/min/mg

CCCCCC1OC1C/C=C\C/C=C\C/C=C\CCCC(=O)O (stereo not drawn) [14,15-EET]
Specific activity (Recombinant SPEH1 [1]): 330 ± 64 nmol/min/mg | Specific activity (Recombinant CEEH1 [2]): 615 ± 10.8 nmol/min/mg

O=C(NC1CCCCC1)NC12CC3CC(CC(C3)C1)C2 [ACU, N-adamantyl-N′-cyclohexylurea]
IC50 (Recombinant CEEH1 [3]): 2500 ± 120 nM

O=C(O)CCCCCCCCCCCNC(=O)NC12CC3CC(CC(C3)C1)C2 [AUDA, 12-(3-adamantane-1-yl-ureido)-dodecanoic acid]
IC50 (Recombinant CEEH1 [3]): 27 ± 0.29 nM | IC50 (Recombinant SPEH1 [4]): 160 ± 13 nM

O=P(O)(O)Oc1ccc2nc(-c3nc4ccccc4s3)sc2c1 [AttoPhos]
Phosphatase activity of SPEH2 with AttoPhos (SPEH2 [5]): did not display phosphatase activity | Phosphatase activity of SPEH1 with AttoPhos (SPEH1): did not display phosphatase activity

CCCCCCCCCCCCNC(=O)NC1CCCCC1 [CDU, N-cyclohexyl-N′-dodecylurea]
IC50 (Recombinant CEEH1 [3]): 160 ± 23 nM

CCNC(=O)NC1CCCCC1 [CEU, N-cyclohexyl-N′-ethylurea]
IC50 (Recombinant CEEH1 [3]): > 50000 nM | IC50 (Recombinant SPEH1 [6]): > 50000 nM

O=C(NC1CCCCC1)NC1CCCCC1 [DCU, N,N′-dicyclohexylurea]
IC50 (Recombinant CEEH1 [3]): 41000 nM

c1ccc(CC2OC2c2ccccc2)cc1 (stereo not drawn) [t-DPPO]
Km (Recombinant human sEH; [10]): 6.2 ± 0.6 µM | Specific activity (Recombinant human sEH; [10]): 4500 ± 200 nmol/min/mg | kcat (Recombinant human sEH; [10]): 4.3 ± 0.3 s⁻¹ | kcat/Km ratio (Recombinant human sEH; t-DPPO, human enzyme, unit not given): 0.7 | Km (Recombinant SPEH1 [7]; [11]): 35 ± 1.2 µM | kcat (Recombinant SPEH1 [7]; [11]): 44 ± 0.71 s⁻¹ | Specific activity (Recombinant SPEH1 [7]; t-DPPO as substrate, recombinant SPEH1, adjusted for estimated purity): 3100 ± 270 nmol/min/mg | kcat/Km ratio (Recombinant SPEH1 [7]; t-DPPO, SPEH1, unit not given): 1.3 | EH activity of SPEH2 with t-DPPO (SPEH2 [8]): not active; also recorded: did not display activity | Km (Recombinant CEEH1 [9]; [12]): 160 ± 21 µM | Specific activity (Recombinant CEEH1 [9]; [12]): 3000 ± 230 nmol/min/mg | kcat (Recombinant CEEH1 [9]; [12]): 12 ± 0.5 s⁻¹ | kcat/Km ratio (Recombinant CEEH1 [9]; t-DPPO, nematode enzyme, unit not given): 0.07
